HIV Env fusion – blocks HIV Env-driven cell-cell fusion. 1.1% of 360,000 active. inhibition, % at 12.3 µM. AID 651610. HeLa-JRFL Env/CEM21 cell fusion, luciferase;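 active means mean replicate inhibition score of at least 50 and every replicate individually at or above 50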;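 further: 0% = plate neutral controls and 100% = maraviroc near 300 nM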
E-selectin induc – E-selectin induction on HUVECs | P16581 | AID 686992 | 0.37% of 260,000 active | HUVEC E-selectin immunofluorescence imaging; normalized: neutral wells 0, TNF-alpha wells 100 | activation, % at 7.58 µM;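 active means mean E-selectin-positive cell signal at least 10% of the positive control, reached in at least 60% of replicates, without over 20% cell loss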
Target sequence (P16581 whole entry, looked up): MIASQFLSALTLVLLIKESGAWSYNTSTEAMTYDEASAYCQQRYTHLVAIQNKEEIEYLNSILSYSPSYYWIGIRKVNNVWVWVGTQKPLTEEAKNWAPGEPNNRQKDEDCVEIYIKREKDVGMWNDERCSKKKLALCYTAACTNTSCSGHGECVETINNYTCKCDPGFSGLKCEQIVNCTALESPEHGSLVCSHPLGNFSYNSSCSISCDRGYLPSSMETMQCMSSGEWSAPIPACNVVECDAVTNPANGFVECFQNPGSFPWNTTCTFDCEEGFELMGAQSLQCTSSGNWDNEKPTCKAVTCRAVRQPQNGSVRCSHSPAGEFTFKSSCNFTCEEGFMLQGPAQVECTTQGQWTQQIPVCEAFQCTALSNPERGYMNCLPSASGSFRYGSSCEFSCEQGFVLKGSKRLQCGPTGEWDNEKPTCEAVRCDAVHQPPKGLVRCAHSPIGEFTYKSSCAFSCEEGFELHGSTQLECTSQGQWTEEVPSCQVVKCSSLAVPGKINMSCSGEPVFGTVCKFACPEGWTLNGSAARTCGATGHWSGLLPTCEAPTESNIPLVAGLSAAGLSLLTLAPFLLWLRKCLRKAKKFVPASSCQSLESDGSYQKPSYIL
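System: HUVEC, human umbilical vein endothelial cells; quantity: 3,000 cells/well; buffer or medium: EGM-2 medium, gelatin-coated wells; dosing: single-point compound dose; detection: immunofluorescence imaging; evaluation: % PE-positive cells; benchmarks: TNF-alpha, DMSO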
FGF22 binding – shifts melting point of recombinant human FGF22; Q9HCT0; recombinant FGF22 thermal shift, SYPRO orange fluorescence; percent of sucrose octasulfate shift, DMSO zero; activity (Tm shift, normalised), % at 9.99 µM; 1.5% of 340,000 active; AID 651658;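 active means mean Tm shift, scaled 0 neutral to 100 positive control, at about 1.3% or above, every replicate too, limit read from the data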
S100A4 inh HTS – blocks human S100A4 binding to myosin IIA peptide. AID 652163. inhibition, % at 10.7 µM. P26447. 0.14% of 360,000 active. S100A4/TAMRA-MyoIIA peptide fluorescence polarization;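 active means mean inhibition of at least 70% across replicates, with every replicate also reaching that level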
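System – human S100A4 monomer protein, biochemical binding assay · Buffer or medium – Calcium-containing HEPES buffer, pH 7.2 · Timing – 5 min between mix addition and reading · Also added – TAMRA-labelled myosin IIA heavy-chain peptide probe, 5 nM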
F508del corr – correctors of CFTR F508del function in bronchial epithelial cells | 0.36% of 350,000 active | activity (quench increase), % at 7.58 µM | CFBE cells, YFP halide quenching; stimulated with forskolin plus potentiator P3; % fluorescence drop versus neutral controls;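 active means mean added fluorescence quench of at least 8% versus neutral control, with both replicates also reaching 8%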;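 further: cells transiently co-express mutant CFTR-F508del with the halide-sensitive YFP; corrector assay measuring rescue of mutant channel to the surface after 24 h compound exposure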
The depositor's hits bear a star; ? = inconclusive; · = no result shown; ! = not active in a repeat; [ ] = remark or other dose. Shown are actives, neighbours in structure and some others; about 2.7% of the full set was active somewhere.

SMILES	HIV Env fusion	E-selectin induc	FGF22 binding	S100A4 inh HTS	F508del corr
CN(C)C(=O)[C@@]1(Cc2ccccc2N=[N+]=[N-])N=C(c2ccc(OCCCO)cc2)O[C@H]1c1ccccc1N=[N+]=[N-]	8.3[16.7 µM]	·	-0.6	-5.7	0.3
CCCCCCCCN1C(=O)[C@H](CC(=O)NCc2ccccc2)C[C@@]2(C(=O)OC)CC(C)(C)CC=C12	20.4	-0.3	-0.1	-2.8	-2.2
COc1ccc(S(=O)(=O)NNC(=O)c2ccccc2-n2cccc2)cc1	9.0	·	42.9*	-0.9	-1.8
Cc1ccc(C(=O)Nc2ccccc2-c2ccccc2)cc1S(=O)(=O)Nc1cccc(C)c1C	14.3	·	·	·	·
CN(C)C(=O)[C@]1(Cc2ccccc2N=[N+]=[N-])N=C(c2ccc(OCCCO)cc2)O[C@@H]1c1ccccc1	27.0[16.7 µM]	·	-0.7	12.6	6.3
O=C(c1cccc(F)c1)N1CC[C@@H]2[C@@H](CO)Nc3ccc(-c4ccccc4)cc3[C@@H]21	·	0.2	·	-3.1	0.8
O=C(Nc1cc(S(=O)(=O)N2CCCCC2)ccc1O)c1ccccc1NS(=O)(=O)c1ccc(F)cc1	6.0	0.4	1.4*!	6.1	3.0
O=C(C[C@@H]1C[C@H]2c3cc(NC(=O)NC4CCCCC4)ccc3O[C@H]2[C@H](CO)O1)NCC1CC1	-11.2[16.7 µM]	0.0	0.7	-10.0	0.3
Cc1cc(NC(=O)CSc2nnc(C3COc4ccccc4O3)n2N)no1 (configuration not stated)	-13.2	-0.1	42.9*	-6.1	-4.8
Cc1ccc(S(=O)(=O)N(C)C[C@@H]2Oc3c(NC(=O)c4ccncc4)cccc3C(=O)N([C@H](C)CO)C[C@H]2C)cc1	-17.0[16.7 µM]	-0.3	-0.1	-31.1	-0.9
Cc1ccc(N=C2c3ccccc3C(=O)C2[N+](=O)[O-])cc1C (configuration not stated)	-5.2	6.6	43.3*	4.3	0.9
c1ccc2nc(-c3nccs3)ccc2c1	-19.3	3.0	43.8*	4.9	-2.2
O=C(N/C(=C/c1cccnc1)C(=O)N1CCCCCC1)c1ccccc1	9.6	0.3	0.3	3.3	1.9
Cc1nc2ccc(NS(=O)(=O)c3ccc(C)c(C)c3)cc2s1	71.4*	·	·	·	·
COc1cc(/C=C2\SC(=Nc3ccc(O)cc3)NC2=O)cc(OC)c1OC	-60.4	-0.1	40.9	-4.8	3.6
CC[C@@]12C(=O)N(c3cccc(Br)c3)C(=O)N1[C@H](c1ccc(Cl)cc1)[C@@H]1C(=O)N(C3CCCCC3)C(=O)[C@@H]12	94.2*	·	0.0	-5.6	2.4
C[C@H](CO)N1C[C@H](C)[C@H](CN(C)CC2CCCCC2)OCCCC[C@H](C)Oc2ccc(NC(=O)Nc3cccc4ccccc34)cc2C1=O	46.7[16.7 µM]	1.1	0.4	1.4	-2.4
CCC(=O)N(C)C[C@H]1Oc2ncc(-c3ccccc3C)cc2C(=O)N([C@@H](C)CO)C[C@H]1C	-12.5[16.7 µM]	0.5	0.2	2.7	1.7
Cn1cccc1C(=O)OCC(=O)NCCc1ccc(S(N)(=O)=O)cc1	71.8*	0.7	-0.1	2.8	2.5
CCCNC(=O)Nc1ccc2c(c1)C(=O)N(C)C[C@@H](OC)[C@@H](C)CN(CC1CCCC1)[C@H](C)CO2	·	-0.3	·	·	0.0
COc1ccc(-c2[nH]ncc2CN2CCCN(c3ccccc3)CC2)c(F)c1	10.9	·	·	1.2	-7.8
COc1ccc(-c2nc(S(=O)(=O)c3ccccc3)c(N3CCN(C)CC3)o2)cc1	-12.3	0.1	46.5*	-0.5	-0.3
Cc1ccccc1C(=O)O/N=C/c1c(N2CCOCC2)n(C)c2ccccc12	60.4*	·	·	·	·
OC1(C#CCCN2CCCCC2)c2ccccc2-c2ccccc21	-6.0	2.6	44.0*	-5.8	2.0
O=C(NCC1CC1)[C@@H]1[C@@H](CO)[C@@H]2Cn3c(ccc(-c4ccccc4)c3=O)[C@H]1N2CC1CC1	·	-1.8	0.3	-1.4	-2.5
SMILES	HIV Env fusion	E-selectin induc	FGF22 binding	S100A4 inh HTS	F508del corr
Clc1ccc(CSc2nnc(Cn3cnc4ccccc43)o2)cc1	86.9*	·	·	·	·
CCCNC(=O)[C@@H]1[C@@H](CO)[C@@H]2Cn3c(ccc(-c4cccnc4)c3=O)[C@H]1N2C(=O)Nc1ccccc1	·	0.2	0.0	-5.5	-2.0
Cc1ccc(S(=O)(=O)N(C)C[C@@H]2Oc3cc(C4=CCCC4)ccc3S(=O)(=O)N([C@@H](C)CO)C[C@H]2C)cc1	57.7*[16.7 µM]	0.1	0.1	?	4.8
CNC(=O)/C(C#N)=C/c1ccc(-c2ccccc2[N+](=O)[O-])o1	-5.3	-0.7	42.0	-0.4	-0.5
COc1ccccc1N1CCN(C(=O)C2CCC(Cn3c(=S)[nH]c4ccccc4c3=O)CC2)CC1 (configuration not stated)	-1.7	·	·	·	·
COc1ccccc1NC(=O)N[C@H]1CC[C@@H](CCn2cc(-c3ccccc3)nn2)O[C@@H]1CO	1.8[16.7 µM]	-0.5	-0.1	4.6	-0.1
COc1cccc(C#Cc2ccc([C@@H]3[C@H](CO)N4C(=O)CN(C(C)=O)C[C@@H]34)cc2)c1	·	0.3	·	-68.1	-2.2
COc1ccc(NC(=O)N(C)C[C@H]2Oc3ccc(NS(=O)(=O)c4cccs4)cc3CC(=O)N([C@H](C)CO)C[C@@H]2C)cc1	10.0[16.7 µM]	0.1	0.7	·	-3.5
COCCn1c(SCC(=O)c2ccccc2)nc2c(c1=O)SCC2	-11.3	-1.5	43.0*	-1.7	2.3
COc1ccc(-c2nn(-c3ccccc3)cc2N)cc1	-116.8	·	43.5*	0.9	-3.2
COc1ccc(N(C(=O)CCl)C(C(=O)NCCc2ccccc2)c2cccs2)cc1 (configuration not stated)	·	·	43.3*	-3.3	-4.8
Cc1nc2ccccc2c2c1CC(C(C)(Cl)Br)O2 (configuration not stated)	73.9*	·	-0.2	-6.9	3.0
C[C@H](CO)N1C[C@H](C)[C@H](CN(C)Cc2ccc(Oc3ccccc3)cc2)Oc2c(NC(=O)Nc3ccc(C(F)(F)F)cc3)cccc2C1=O	28.0[16.7 µM]	·	0.5	-1.4	-2.3
C[C@H]1CCCCO[C@H](CN(C)C(=O)c2ccccc2)[C@@H](C)CN([C@@H](C)CO)C(=O)c2cc(NC(=O)NC3CCCCC3)ccc2O1	-63.4[16.7 µM]	0.0	-0.7	113.9*	0.7
CCOC(=O)c1cnc(SCC(=O)Nc2cc(OC)ccc2OC)nc1N	73.9*	·	·	·	·
COc1ccc2c3c(n(C)c2c1)[C@H](CO)N(C(=O)c1ccncc1)CC31CCN(C(C)=O)CC1	·	-0.4	-0.1	6.8	0.6
CN1CCN(C(=O)C[C@@H]2CC[C@H]3[C@H](COc4ccc(NC(=O)C5CCCC5)cc4C(=O)N3C)O2)CC1	·	0.2	·	14.0	1.8
COC1=C(Nc2ccccc2)C(=O)C(OC)=C(Nc2ccccc2)C1=O	-38.5	-0.1	44.2*	2.2	-3.5
O=C(CSc1nc2ccccc2[nH]1)Nc1cccc(S(=O)(=O)N2CCOCC2)c1	12.6	·	1.8*	1.4	-4.3
CCN(C[C@H]1N[C@@](CC)(C(=O)OC)[C@H]2C(=O)N(Cc3ccccc3)C(=O)[C@@H]12)C(=O)Nc1ccc(C(F)(F)F)cc1	49.8	0.0	-0.1	4.1	-5.7
COc1ccc(NC(=O)Nc2ccc3c(c2)C(=O)N([C@H](C)CO)C[C@@H](C)[C@H](CN(C)Cc2ccc(C(F)(F)F)cc2)OCCCC[C@@H](C)O3)cc1	68.4*[16.7 µM]	0.2	0.7	-24.0	1.1
